Test results reported in ChEMBL document CHEMBL5335836, “Discovery of a new pyrido[2,3-d]pyridazine-2,8-dione derivative as a potential anti-inflammatory agent through COX-1/COX-2 dual inhibition” (RSC Med Chem, 2024).

Columns and labels:
Mus musculus [1] = assay: Anti-inflammatory activity against croton oil induced ear edema Swiss mouse model assessed as edema inhibition at 1.00 mg per ear, TOP measured after 6 hrs relative to control; type: functional
Summary of the method: (§1)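 Male Swiss mice (20–30 g), n=7/group. Croton oil (200 µg/ear in 70% acetone) applied to the inner left ear, with vehicle alone on the right ear. Treatments in 20 µL 70% acetone were then applied topically to the left ear at 0.625 or 1.25 mg/ear, or 1 mg/ear for the reference drug. After 6 h, 6.0 mm ear disks were weighed and % edema inhibition calculated.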

Mus musculus [2] = assay: Anti-inflammatory activity against croton oil induced ear edema Swiss mouse model assessed as edema inhibition at 1.25 mg per ear, TOP measured after 6 hrs relative to control; type: functional; summary of the method: as §1
Mus musculus [3] = assay: Anti-inflammatory activity against croton oil induced ear edema Swiss mouse model assessed as edema inhibition at 0.625 mg per ear, TOP measured after 6 hrs relative to control; type: functional; summary of the method: as §1
[4] = Cytotoxicity against mouse L929 cells assessed as reduction in cell viability incubated for 72 hrs by MTT assay; type: toxicity, cell-based
Summary of the method: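 Fibroblasts (CCL-1) were seeded at 2.5 × 10^5 cells/mL in DMEM + 10% FBS and grown 24 h at 37 °C, 5% CO2 to confluence. They were exposed to 100–1000 µM compound for 72 h, then given MTT (2 mg/mL) for 4 h. Formazan was dissolved in DMSO and read at 492 nm. Viability relative to control gave CC50.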

[5] = target: T1, Prostaglandin G/H synthase 1 (Ovis aries) (UniProt P05979); assay: Inhibition of ovine COX-1 at 31.25 uM by microplate reader analysis relative to control
T1 sequence (whole entry): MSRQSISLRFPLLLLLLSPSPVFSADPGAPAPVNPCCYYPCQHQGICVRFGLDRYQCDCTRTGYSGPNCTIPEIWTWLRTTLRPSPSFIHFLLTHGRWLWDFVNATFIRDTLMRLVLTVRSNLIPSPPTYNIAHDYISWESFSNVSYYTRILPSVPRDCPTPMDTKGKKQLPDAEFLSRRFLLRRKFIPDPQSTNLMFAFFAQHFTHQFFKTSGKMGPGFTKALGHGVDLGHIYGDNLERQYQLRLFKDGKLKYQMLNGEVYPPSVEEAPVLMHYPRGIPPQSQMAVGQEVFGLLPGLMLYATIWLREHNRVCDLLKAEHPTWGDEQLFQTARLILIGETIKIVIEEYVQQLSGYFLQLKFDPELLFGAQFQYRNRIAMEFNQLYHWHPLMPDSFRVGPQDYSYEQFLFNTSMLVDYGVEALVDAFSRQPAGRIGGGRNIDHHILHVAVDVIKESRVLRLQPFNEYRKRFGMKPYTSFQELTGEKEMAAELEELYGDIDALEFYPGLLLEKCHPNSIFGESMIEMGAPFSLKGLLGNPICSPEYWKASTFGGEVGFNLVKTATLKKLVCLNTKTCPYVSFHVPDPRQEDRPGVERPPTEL
Summary of the method: (§2)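 Kit-based cyclooxygenase inhibitor screen using human recombinant COX-2 or ovine COX-1, run per the manufacturer's procedure. Compound was tested at 1.95 and 31.25 µM. Absorbance was read at 405 nm. % inhibition was derived from %B/B0 on a standard curve.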

[6] = target: T1, Prostaglandin G/H synthase 1 (Ovis aries); assay: Inhibition of ovine COX-1 at 1.95 uM by microplate reader analysis relative to control; summary of the method: as §2
[7] = target: T2, Prostaglandin G/H synthase 2 (Homo sapiens) (UniProt P35354); assay: Inhibition of human recombinant COX-2 at 31.25 uM by microplate reader analysis relative to control; summary of the method: as §2
T2 sequence (whole entry): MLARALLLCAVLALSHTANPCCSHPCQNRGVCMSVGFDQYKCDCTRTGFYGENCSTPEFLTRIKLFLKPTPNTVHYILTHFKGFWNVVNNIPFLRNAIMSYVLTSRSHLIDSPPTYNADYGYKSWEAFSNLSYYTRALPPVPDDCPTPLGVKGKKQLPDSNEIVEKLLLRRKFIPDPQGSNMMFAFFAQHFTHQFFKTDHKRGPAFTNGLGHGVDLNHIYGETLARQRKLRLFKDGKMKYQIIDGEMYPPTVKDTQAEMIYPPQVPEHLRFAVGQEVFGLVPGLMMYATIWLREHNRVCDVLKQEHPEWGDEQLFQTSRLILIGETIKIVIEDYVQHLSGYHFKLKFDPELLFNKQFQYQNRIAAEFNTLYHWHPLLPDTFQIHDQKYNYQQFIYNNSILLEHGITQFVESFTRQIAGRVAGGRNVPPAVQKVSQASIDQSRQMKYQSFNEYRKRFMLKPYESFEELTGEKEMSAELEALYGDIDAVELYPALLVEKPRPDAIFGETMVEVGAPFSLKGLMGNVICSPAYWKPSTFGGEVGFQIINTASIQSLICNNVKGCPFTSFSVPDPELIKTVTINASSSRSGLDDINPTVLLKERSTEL

[8] = target: T2, Prostaglandin G/H synthase 2 (Homo sapiens); assay: Inhibition of human recombinant COX-2 at 1.95 uM by microplate reader analysis relative to control; summary of the method: as §2

Row | SMILES | inhibition (INH) (Mus musculus [2]) [%] | inhibition (INH) (Mus musculus [3]) [%] | further results
1 | COc1ccc2c(c1)c(CC(=O)O)c(C)n2C(=O)c1ccc(Cl)cc1 [INDOMETHACIN] | – | – | inhibition (INH) (Mus musculus [1]): 98.2%
2 | O=C(O)c1cc2c(-c3ccc(Cl)cc3)n[nH]c(=O)c2[nH]c1=O | 75.2 | 65.9 | –
3 | O=C(O)c1cc2c(-c3ccc([N+](=O)[O-])cc3)n[nH]c(=O)c2[nH]c1=O | 56.2 | 63.2 | –
4 | N#Cc1cc2c(-c3ccc(Cl)cc3)nn(-c3ccccc3)c(=O)c2[nH]c1=O | 81.8 | 62.8 | IC50 at 72 h [4]: 249 µM; inhibition [5]: 30.6%; inhibition [6]: 22.1%; inhibition [7]: 40.3%; inhibition [8]: 20.2%
5 | N#Cc1cc2c(-c3ccc(Cl)cc3)n[nH]c(=O)c2[nH]c1=O | 50.4 | 49 | –
6 | N#Cc1cc2c(-c3ccc([N+](=O)[O-])cc3)nn(-c3ccccc3)c(=O)c2[nH]c1=O | 78.5 | – | –
7 | CCOC(=O)c1cc2c(-c3ccc([N+](=O)[O-])cc3)n[nH]c(=O)c2[nH]c1=O | – | 64.2 | –
